In ChEMBL document CHEMBL1146602, “4-Hydroxymethyl-3-aminoacridine derivatives as a new family of anticancer agents” (J Med Chem, 2003):
Each block holds one molecule with its values, some of them ahead of it.

Legend:
[1] = Partition coefficient (logP); assay type: physicochemical; settings: octanol/water
HT-29 = experiment: In vitro cytotoxicity against HT-29 (human colon cancer) cell line.; assay type: functional, cell-based
Procedure, shortened: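 HT29 colon adenocarcinoma cells in DMEM with 10% FCS, seeded at 5×10^4 cells/well and grown 2 days, then exposed 24 h to compounds in DMSO (DMSO controls). Cells washed with PBS and regrown 3 days drug-free. Survival read by MTT (30 min, 100 µg/well), formazan dissolved in DMSO, A540, as % of controls. IC50 taken from regression curves.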

L1210 = experiment: In vitro cytotoxic against L1210 (murine leukemia) cell line.; assay type: functional, cell-based; settings: Mus musculus
Procedure, shortened: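 L1210 mouse leukaemia cells in DMEM with 10% FCS, seeded at 10⁵ cells/mL and grown 24 h (about 3×10^5 cells/mL). Compounds added in DMSO at increasing concentrations, in duplicate, against DMSO controls. Cells counted with a Coulter counter after a further 24 h at 37 °C, 5% CO2. IC50 (50% reduction in cell number versus controls) taken from regression curves.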

A549 = experiment: In vitro cytotoxicity against A549 (human lung carcinoma) cell line.; assay type: functional, cell-based
Procedure, shortened: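 Clonogenic test on A549 lung adenocarcinoma cells in F12-K with 10% FCS, plated at 200 cells/well. After 24 h, exposed 24 h to compounds at various concentrations, washed with PBS, then grown 14 days drug-free. Giemsa-stained colonies counted; survival as % of untreated controls.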

logP [1]: 2.07
SMILES: CCOC(=O)Nc1ccc2cc3ccc4c(c3nc2c1)COCN4
IC50 (HT-29): 1300 nM
IC50 (L1210): 80 nM
IC50 (A549): > 50 nM

logP [1]: 0.7
SMILES: CS(=O)(=O)Nc1ccc2cc3ccc4c(c3nc2c1)COCN4
IC50 (HT-29): 12000 nM
IC50 (L1210): 6200 nM
IC50 (A549): 6000 nM

logP [1]: 3.12
SMILES: CCOC(=O)Nc1ccc2cc3ccc4c(c3nc2c1)COCN4C(=O)OCC
IC50 (HT-29): > 100000 nM
IC50 (L1210): 84000 nM
IC50 (A549): 19000 nM

logP [1]: 1.55
SMILES: CCOC(=O)Nc1ccc2cc3ccc(N)c(CO)c3nc2c1
IC50 (HT-29): 40 nM
IC50 (L1210): 10 nM
IC50 (A549): 10 nM

logP [1]: 1.54
SMILES: CN(c1ccc2cc3ccc4c(c3nc2c1)COCN4)S(C)(=O)=O
IC50 (HT-29): 2300 nM
IC50 (L1210): 600 nM
IC50 (A549): 1300 nM

logP [1]: 2
SMILES: CCOC(=O)Nc1ccc2cc3ccc4c(c3nc2c1)COC(=O)N4
IC50 (HT-29): 11000 nM
IC50 (L1210): 2700 nM
IC50 (A549): 2200 nM

The next lines start with the molecule.

SMILES: CNc1ccc2cc3ccccc3nc2c1CO
logP [1]: 2.1
IC50 (HT-29): 2500 nM
IC50 (L1210): 1100 nM
IC50 (A549): 1400 nM

SMILES: c1cc2cc3ccc4c(c3nc2c2c1NCOC2)COCN4
logP [1]: 2.17
IC50 (HT-29): 1500 nM
IC50 (L1210): 350 nM
IC50 (A549): 20 nM

SMILES: O=C1Nc2ccc3cc4ccccc4nc3c2CO1
logP [1]: 1.64
IC50 (HT-29): 17000 nM
IC50 (L1210): 2800 nM
IC50 (A549): 7000 nM

SMILES: CN1COCc2c1ccc1cc3ccc4c(c3nc21)COC(=O)N4
logP [1]: 1.7
IC50 (HT-29): 9000 nM
IC50 (L1210): 1000 nM
IC50 (A549): 450 nM

SMILES: CCOC(=O)N1COCc2c1ccc1cc3ccc4c(c3nc21)COCN4C(=O)OCC
logP [1]: 2.5
IC50 (HT-29): 1000 nM
IC50 (L1210): > 200000 nM
IC50 (A549): 3500 nM

SMILES: Nc1ccc2cc3ccccc3nc2c1CO
logP [1]: 1.77
IC50 (HT-29): 25 nM
IC50 (L1210): 20 nM
IC50 (A549): 5 nM

SMILES: CCOC(=O)N1COCc2c1ccc1cc3ccc(NC)c(CO)c3nc21
logP [1]: 1.75
IC50 (HT-29): 4200 nM
IC50 (L1210): 1500 nM
IC50 (A549): 350 nM

SMILES: CNc1ccc2cc3ccc4c(c3nc2c1CO)COCN4
logP [1]: 1.65
IC50 (HT-29): 2000 nM
IC50 (L1210): 500 nM
IC50 (A549): 100 nM

SMILES: CNc1ccc2cc3ccc(N(C)S(C)(=O)=O)cc3nc2c1CO
logP [1]: 1.56
IC50 (HT-29): 1200 nM
IC50 (L1210): 200 nM
IC50 (A549): 300 nM

SMILES: CNc1ccc2cc3ccc(NS(C)(=O)=O)cc3nc2c1CO
logP [1]: 0.55
IC50 (HT-29): 29000 nM
IC50 (L1210): 2800 nM
IC50 (A549): 4400 nM

SMILES: CNc1ccc2cc3ccc4c(c3nc2c1CO)COCN4S(C)(=O)=O
logP [1]: 1.2
IC50 (HT-29): 3700 nM
IC50 (L1210): 1600 nM
IC50 (A549): 100 nM

SMILES: CCOC(=O)Nc1ccc2cc3ccc(NC)c(CO)c3nc2c1
logP [1]: 1.97
IC50 (HT-29): 350 nM
IC50 (L1210): 90 nM
IC50 (A549): 30 nM

SMILES: CN1COCc2c1ccc1cc3ccc(N)c(CO)c3nc21
logP [1]: 1.64
IC50 (HT-29): 300 nM
IC50 (L1210): 650 nM
IC50 (A549): 50 nM

SMILES: CN(C)c1ccc2cc3ccccc3nc2c1CO
logP [1]: 2.2
IC50 (HT-29): 14000 nM
IC50 (L1210): 6000 nM
IC50 (A549): 13000 nM
